Here are results for one compound from ChEMBL document CHEMBL5649170, “Sustained microglial depletion with CSF1R inhibitor impairs parenchymal plaque development in an Alzheimer's disease model” (Nat Commun, 2019).

Data set [1] is described as follows: Effect on C1qa gene expression in 5XFAD mouse hippocampus at 1200 ppm administered as rodent chow starting from 1.5 months and measured after 7 months by RNA-Seq analysis (reference value: 61.868 to 70.581 RPKM). The conditions noted are these: route po, time 5.5 months, 4015 h. Type of data set: functional. In short, it runs like this:
(§1)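 WT and 5xFAD mice were treated with 1200 ppm PLX5622 chow or control chow from 1.5 to 7 months of age. Brains were microdissected into cortex, hippocampus and thalamus, and RNA was extracted from tissue powder. Whole-transcriptome RNA-Seq libraries were sequenced, with n = 4 per group per region (48 samples).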

For another data set, the target named is Insulin receptor (Homo sapiens, UniProt P06213). The data set can be described thus: Inhibition of INSR (unknown origin).
Chain of Insulin receptor (P06213 28-758 limits assumed): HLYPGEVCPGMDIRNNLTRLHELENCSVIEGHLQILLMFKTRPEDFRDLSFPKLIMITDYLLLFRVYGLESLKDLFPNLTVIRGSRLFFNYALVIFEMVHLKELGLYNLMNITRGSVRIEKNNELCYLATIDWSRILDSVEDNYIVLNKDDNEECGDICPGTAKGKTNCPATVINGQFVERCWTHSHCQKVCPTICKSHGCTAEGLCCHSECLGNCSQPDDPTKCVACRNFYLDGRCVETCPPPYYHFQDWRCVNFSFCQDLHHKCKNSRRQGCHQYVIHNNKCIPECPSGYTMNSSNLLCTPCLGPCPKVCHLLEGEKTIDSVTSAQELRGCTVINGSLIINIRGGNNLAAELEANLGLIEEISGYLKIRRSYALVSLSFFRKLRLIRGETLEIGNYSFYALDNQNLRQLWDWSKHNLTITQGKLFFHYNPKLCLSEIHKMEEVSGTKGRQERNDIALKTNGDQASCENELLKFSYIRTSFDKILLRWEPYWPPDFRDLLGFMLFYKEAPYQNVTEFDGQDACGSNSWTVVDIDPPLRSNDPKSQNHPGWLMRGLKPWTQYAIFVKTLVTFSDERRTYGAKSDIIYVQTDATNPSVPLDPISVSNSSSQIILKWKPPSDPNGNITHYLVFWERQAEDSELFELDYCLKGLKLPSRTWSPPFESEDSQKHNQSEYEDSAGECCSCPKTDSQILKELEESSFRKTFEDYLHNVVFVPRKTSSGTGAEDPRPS
Chain of Insulin receptor (P06213 763-1382 limits assumed): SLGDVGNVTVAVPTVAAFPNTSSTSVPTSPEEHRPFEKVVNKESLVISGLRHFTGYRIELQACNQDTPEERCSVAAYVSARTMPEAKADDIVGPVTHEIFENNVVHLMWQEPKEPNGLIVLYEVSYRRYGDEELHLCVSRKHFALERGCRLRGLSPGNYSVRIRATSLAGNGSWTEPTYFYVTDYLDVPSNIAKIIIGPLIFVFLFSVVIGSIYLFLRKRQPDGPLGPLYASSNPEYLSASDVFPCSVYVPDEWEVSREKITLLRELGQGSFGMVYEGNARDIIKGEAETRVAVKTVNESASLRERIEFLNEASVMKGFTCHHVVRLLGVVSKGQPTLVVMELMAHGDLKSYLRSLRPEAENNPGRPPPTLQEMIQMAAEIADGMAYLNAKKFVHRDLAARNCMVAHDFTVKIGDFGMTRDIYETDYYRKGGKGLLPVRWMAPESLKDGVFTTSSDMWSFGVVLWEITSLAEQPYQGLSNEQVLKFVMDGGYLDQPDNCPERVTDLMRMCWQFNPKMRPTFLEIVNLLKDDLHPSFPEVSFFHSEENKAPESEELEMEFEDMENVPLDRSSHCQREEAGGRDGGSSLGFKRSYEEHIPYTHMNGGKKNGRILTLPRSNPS
Data set [2] deals with Mus musculus. Briefly: Antialzheimer activity in 5XFAD mouse assessed as ApoE immunoreactivity by measuring APP volume per number of Thio-S positive deposits at 1200 ppm administered as rodent chow starting from 1.5 months and measured after 7 months by immunolabeling based confocal microscopic analysis (reference value: 6.415 to 29.760 microm3). Type of data set: functional. As to conditions: route po, time 5.5 months, 4015 h.

Data set [3] deals with Mus musculus. The data set can be described thus: Antialzheimer activity in wildtype mouse assessed as number of Iba positive cells per FOV in […] cortex at 1200 ppm administered as rodent chow starting from 1.5 months and measured after 7 months (reference value: 322 to 632). In kind it is functional. As to conditions: route po, time 5.5 months, 4015 h.
The nature of data set [4]: Effect on Csf1r RPKM gene expression in wild type mouse cortex at 1200 ppm administered as rodent chow starting from 1.5 months and measured after 7 months by RNA-Seq analysis (reference value: 18.302 to 19.220 RPKM). Type of data set: functional. As to conditions: route po, time 5.5 months, 4015 h.
Data set [5] in a line: Drug concentration in wildtype mouse brain at 1200 ppm administered as rodent chow for 10 to 24 weeks. In kind it is ADME, tissue-based. The conditions noted are these: in vivo, po, time 10-24 weeks, read-out: Ct. In short, it runs like this:
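WT or 5xFAD mice were started at 1.5 months of age on PLX5622 formulated at 1200 ppm in AIN-76A chow, with control chow as comparison. Feeding ran for 10 or 24 weeks. Terminal plasma and brain drug levels were then measured. Groups were sex-balanced and compared by two-tailed independent t-test.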

A short description of data set [6]: Volume of distribution at steady state in female rat at 1.13 mg/kg, iv administered as single dose. In kind it is ADME, organism-based. The conditions noted are these: in vivo, read-out: Vdss.
Data set [7] is described as follows: AUC (0 to 24 hrs) in 5XFAD mouse brain at 1200 ppm administered as rodent chow for 180 days. In kind it is ADME, tissue-based. The conditions noted are these: route po, time 180 day.
Data set [8] has as its system Mus musculus. Briefly: Antialzheimer activity in 5XFAD mouse assessed as number of triads at 1200 ppm administered as rodent chow for 10 to 24 weeks by Y-maze test (reference value: 3 to 9). The conditions noted are these: route po, time 10-24 weeks. In kind it is functional. A digest of the protocol: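 Y-maze: the sequence of arm entries was scored live and video-recorded. Triads were counted as sequential entries into three different arms. Mice had received 1200 ppm PLX5622 or control chow from 1.5 months of age.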

Data set [9] concerns Mus musculus. Briefly: Antialzheimer activity in 5XFAD mouse assessed as alteration in plaque morphology by measuring average plaque circularity in thalamus at 1200 ppm administered as rodent chow starting from 1.5 months and measured after 7 months by Thio-S labeling based confocal microscopic analysis (reference value: 0.257 to 0.365). Type of data set: functional. As to conditions: route po, time 5.5 months, 4015 h.

Data set [10] addresses Phosphatidylinositol 4-kinase beta (Homo sapiens, UniProt Q9UBF8). The data set can be described thus: Inhibition of PI4KB (unknown origin).
A short description of data set [11]: Prevention of Dynll1 gene downregulation in 5XFAD mouse hippocampus assessed as percent change in Reads Per kilo base per Million mapped reads at 1200 ppm administered as rodent chow starting from 1.5 months and measured after 7 months by RNA-Seq analysis (reference value: 79.087 to 86.108 %). Type of data set: functional. The conditions noted are these: route po, time 5.5 months, 4015 h.

Data set [12] concerns Mus musculus. The data set can be described thus: Effect on circulating leukocytes in wildtype mouse assessed as percentage of CD45+/PI- cells expressing CD8 at 1200 ppm administered as rodent chow for 10 to 24 weeks (reference value: 5.56 to 11.8 %). Type of data set: functional. The conditions noted are these: route po, time 10-24 weeks.
Data set [13] concerns the target T1, Macrophage colony-stimulating factor 1 receptor (Mus musculus) (UniProt P09581).
T1 sequence (whole entry): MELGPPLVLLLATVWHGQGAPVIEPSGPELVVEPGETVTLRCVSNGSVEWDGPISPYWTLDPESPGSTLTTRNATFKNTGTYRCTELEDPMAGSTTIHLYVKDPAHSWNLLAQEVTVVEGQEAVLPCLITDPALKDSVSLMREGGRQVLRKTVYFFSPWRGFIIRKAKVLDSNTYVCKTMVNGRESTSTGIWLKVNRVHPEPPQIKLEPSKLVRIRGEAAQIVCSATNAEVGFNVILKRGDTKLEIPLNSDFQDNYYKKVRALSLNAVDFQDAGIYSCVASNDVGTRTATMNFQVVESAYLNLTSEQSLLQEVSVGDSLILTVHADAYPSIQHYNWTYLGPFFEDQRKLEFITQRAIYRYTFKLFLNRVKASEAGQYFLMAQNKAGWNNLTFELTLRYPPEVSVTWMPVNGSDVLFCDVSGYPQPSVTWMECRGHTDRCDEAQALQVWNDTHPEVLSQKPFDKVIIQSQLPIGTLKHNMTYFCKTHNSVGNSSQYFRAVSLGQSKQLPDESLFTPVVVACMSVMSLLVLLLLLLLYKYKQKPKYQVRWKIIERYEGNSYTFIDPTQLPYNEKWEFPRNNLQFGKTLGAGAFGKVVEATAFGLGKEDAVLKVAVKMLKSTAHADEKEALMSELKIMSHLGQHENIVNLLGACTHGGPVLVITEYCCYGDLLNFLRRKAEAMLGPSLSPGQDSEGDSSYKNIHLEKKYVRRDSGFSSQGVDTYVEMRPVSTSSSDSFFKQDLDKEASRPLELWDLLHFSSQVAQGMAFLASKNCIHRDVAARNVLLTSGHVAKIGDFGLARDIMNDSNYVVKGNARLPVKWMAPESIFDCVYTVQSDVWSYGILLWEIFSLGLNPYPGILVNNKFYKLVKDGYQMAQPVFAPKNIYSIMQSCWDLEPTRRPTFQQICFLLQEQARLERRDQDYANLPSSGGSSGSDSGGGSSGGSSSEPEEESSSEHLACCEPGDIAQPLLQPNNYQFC
The data set can be described thus: In vivo inhibition of CSF1R in wildtype mouse assessed as number of GFAP positive cells per FOV at 1200 ppm administered as rodent chow starting from 1.5 months to 4 months followed by compound removal and measured after 1 month by immunolabeling based confocal microscopic analysis (reference value: 1 to 7). As to conditions: route po, time 2.5 months. In kind it is functional.

Data set [14] has as its target Eukaryotic elongation factor 2 kinase (Homo sapiens, UniProt O00418). The data set can be described thus: Inhibition of EEF2K (unknown origin).
Data set [15] deals with Platelet-derived growth factor receptor alpha (Homo sapiens, UniProt P16234). Briefly: Inhibition of PDGFRA (unknown origin).
Chain of Platelet-derived growth factor receptor alpha (P16234 whole entry): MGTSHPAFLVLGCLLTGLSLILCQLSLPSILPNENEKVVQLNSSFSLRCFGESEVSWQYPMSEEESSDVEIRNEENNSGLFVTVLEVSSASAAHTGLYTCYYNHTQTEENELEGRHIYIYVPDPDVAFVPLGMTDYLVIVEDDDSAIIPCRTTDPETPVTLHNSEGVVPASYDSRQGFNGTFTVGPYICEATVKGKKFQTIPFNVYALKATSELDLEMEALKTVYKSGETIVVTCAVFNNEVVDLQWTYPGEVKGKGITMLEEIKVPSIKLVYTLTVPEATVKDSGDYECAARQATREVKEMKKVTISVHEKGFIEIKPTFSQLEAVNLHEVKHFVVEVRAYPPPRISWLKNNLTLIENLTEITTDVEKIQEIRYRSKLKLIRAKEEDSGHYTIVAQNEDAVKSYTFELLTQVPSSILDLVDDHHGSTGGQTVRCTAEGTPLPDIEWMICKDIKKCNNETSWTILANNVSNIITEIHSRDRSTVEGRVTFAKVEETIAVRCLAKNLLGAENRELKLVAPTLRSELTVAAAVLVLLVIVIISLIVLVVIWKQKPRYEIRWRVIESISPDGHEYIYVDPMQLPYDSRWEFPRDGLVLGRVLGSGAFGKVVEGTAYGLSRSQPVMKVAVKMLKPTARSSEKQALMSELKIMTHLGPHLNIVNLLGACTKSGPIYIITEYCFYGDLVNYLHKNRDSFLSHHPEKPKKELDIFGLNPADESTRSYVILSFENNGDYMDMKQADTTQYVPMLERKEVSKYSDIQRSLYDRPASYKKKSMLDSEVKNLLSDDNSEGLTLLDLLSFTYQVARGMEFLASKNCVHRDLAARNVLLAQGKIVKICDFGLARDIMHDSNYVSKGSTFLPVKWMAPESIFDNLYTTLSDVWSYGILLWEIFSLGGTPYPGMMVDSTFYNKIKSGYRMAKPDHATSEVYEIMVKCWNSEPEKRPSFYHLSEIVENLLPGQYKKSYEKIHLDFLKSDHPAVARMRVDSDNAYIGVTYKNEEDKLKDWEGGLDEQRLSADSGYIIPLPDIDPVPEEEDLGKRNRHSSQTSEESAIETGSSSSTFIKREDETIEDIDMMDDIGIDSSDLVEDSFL
In another data set the target is Ephrin type-B receptor 3 (Homo sapiens, UniProt P54753). The data set can be described thus: Inhibition of EPHB3 (unknown origin).
Chain of Ephrin type-B receptor 3 (P54753 whole entry): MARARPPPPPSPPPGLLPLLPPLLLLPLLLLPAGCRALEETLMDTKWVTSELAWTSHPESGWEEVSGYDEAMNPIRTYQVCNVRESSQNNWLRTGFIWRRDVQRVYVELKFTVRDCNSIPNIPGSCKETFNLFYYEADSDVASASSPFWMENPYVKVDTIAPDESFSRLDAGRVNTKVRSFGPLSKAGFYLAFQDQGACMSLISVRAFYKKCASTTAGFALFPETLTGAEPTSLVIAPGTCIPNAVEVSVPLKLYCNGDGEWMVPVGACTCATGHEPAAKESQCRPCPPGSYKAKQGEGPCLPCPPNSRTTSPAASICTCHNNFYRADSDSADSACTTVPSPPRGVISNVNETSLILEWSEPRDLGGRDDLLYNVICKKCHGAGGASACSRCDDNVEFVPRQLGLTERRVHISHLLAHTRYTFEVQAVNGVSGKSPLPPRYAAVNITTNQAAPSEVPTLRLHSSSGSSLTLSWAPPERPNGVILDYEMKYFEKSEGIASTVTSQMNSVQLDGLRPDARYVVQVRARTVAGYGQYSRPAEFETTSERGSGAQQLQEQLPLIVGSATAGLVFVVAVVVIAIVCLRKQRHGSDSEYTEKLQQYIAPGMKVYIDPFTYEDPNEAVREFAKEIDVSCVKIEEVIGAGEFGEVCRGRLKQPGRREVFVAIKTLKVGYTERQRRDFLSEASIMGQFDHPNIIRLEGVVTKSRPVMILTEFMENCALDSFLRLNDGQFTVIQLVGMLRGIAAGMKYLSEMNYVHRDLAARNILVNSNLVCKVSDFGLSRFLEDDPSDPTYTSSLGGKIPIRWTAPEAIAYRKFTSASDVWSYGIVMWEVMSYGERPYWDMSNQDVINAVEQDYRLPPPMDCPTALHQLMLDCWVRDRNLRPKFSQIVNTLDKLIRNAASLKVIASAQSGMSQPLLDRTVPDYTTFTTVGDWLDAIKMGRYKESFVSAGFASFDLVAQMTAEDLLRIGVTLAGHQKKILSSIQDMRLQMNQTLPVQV
A short description of data set [16]: Effect on Spi1 gene expression in 5XFAD mouse cortex at 1200 ppm administered as rodent chow starting from 1.5 months and measured after 7 months by RNA-Seq analysis (reference value: 1.689 to 2.928 RPKM). Type of data set: functional. As to conditions: route po, time 5.5 months, 4015 h.
Data set [17] in a line: Effect on Clec7a gene expression in wild type mouse thalamus at 1200 ppm administered as rodent chow starting from 1.5 months and measured after 7 months by RNA-Seq analysis (reference value: 0.095 to 0.586 RPKM). As to conditions: route po, time 5.5 months, 4015 h. Type of data set: functional. In short, it runs like this:
as §1

In general, IC50 refers to the concentration that gives 50% inhibition. What is called AUC is the area under the concentration-time curve, a measure of exposure. Higher therefore signals more exposure.

Chain of Eukaryotic elongation factor 2 kinase (O00418 whole entry): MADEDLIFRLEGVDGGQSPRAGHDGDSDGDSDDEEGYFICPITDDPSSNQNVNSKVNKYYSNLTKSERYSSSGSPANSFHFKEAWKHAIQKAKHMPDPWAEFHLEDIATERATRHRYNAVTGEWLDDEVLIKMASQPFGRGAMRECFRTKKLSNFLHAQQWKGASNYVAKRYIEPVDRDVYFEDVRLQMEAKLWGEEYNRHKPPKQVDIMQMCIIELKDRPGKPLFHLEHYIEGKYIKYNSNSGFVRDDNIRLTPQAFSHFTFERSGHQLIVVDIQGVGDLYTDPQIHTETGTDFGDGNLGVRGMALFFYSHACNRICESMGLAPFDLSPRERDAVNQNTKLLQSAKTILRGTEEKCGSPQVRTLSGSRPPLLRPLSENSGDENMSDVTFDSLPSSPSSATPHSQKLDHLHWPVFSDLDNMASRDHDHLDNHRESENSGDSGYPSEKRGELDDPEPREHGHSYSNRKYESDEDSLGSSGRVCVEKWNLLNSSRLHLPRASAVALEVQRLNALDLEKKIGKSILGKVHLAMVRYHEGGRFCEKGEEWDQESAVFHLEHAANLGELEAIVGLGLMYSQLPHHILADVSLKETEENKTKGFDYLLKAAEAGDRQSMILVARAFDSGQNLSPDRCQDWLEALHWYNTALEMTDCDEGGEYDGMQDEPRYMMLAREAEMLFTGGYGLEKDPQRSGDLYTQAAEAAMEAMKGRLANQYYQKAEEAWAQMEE
Chain of Phosphatidylinositol 4-kinase beta (Q9UBF8 whole entry): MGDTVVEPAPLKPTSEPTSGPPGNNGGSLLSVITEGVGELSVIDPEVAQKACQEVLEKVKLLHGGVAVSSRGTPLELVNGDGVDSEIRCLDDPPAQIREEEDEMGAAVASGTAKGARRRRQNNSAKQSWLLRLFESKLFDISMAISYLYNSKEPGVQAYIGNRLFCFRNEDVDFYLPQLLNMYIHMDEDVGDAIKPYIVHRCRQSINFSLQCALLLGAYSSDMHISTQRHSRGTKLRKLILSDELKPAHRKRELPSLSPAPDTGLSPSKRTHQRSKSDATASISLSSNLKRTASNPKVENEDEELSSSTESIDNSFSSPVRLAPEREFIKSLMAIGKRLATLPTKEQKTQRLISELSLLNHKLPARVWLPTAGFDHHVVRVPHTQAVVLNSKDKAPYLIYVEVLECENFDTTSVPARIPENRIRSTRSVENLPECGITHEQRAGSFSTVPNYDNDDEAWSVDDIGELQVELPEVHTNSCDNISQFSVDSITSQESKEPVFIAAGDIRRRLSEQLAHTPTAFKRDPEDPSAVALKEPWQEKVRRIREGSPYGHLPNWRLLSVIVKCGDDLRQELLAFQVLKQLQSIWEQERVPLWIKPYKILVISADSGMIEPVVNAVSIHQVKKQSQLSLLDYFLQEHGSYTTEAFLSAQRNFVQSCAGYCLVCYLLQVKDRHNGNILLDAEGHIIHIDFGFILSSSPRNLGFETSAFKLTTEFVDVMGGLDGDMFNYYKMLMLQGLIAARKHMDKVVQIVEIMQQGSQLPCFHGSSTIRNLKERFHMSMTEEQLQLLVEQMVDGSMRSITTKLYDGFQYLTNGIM

As to `COc1ncc(F)cc1CNc1ccc(Cc2c[nH]c3ncc(C)cc23)c(F)n1` [PLX-5622], the Activity came out at 6.689 RPKM in data set [1]; 10.459 um3 with Mus musculus [2]; 0 in the data set on Mus musculus [3]; 0.073 RPKM in data set [4]; 2 in the data set on Mus musculus [8]; 0.175 in the data set on Mus musculus [9]. Further, the Activity in data set [11] turned out to be 96.141%; with Mus musculus [12], 6.35%; in data set [13] it was 3; in data set [16], 0.13 RPKM; in data set [17], 0 RPKM. Further, the half-inhibitory concentration (IC50) (on Insulin receptor; in data set [10]; in [14]; in data set [15]; against Ephrin type-B receptor 3) was more than 1000 nM each time. In [5], the concentration was determined as 3.35 µM. Also, the Vd in data set [6] is 1 L/kg. The compound further had an exposure (AUC) at 4320 h in [7] of 57300 ng·h/mL.
